Results taken from ChEMBL document CHEMBL1153499, “Synthesis, biological evaluation, and metabolic stability of acrylamide derivatives as novel CCR3 antagonists” (Bioorg Med Chem, 2009).

How the values were obtained:
[1] = Permeability by PAMPA; type: ADME; details: read-out: permeability
How it was run: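 PAMPA permeability measured at pH 6.5.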

[2] = AUC (0 to infinity) in mouse at 1 mg/kg, iv; type: ADME, organism-based; set-up: time infinity, dose 1 mg/kg, route intravenous; details: plasma
[3] = Apparent permeability across human Caco-2 cells; type: ADME, cell-based
[4] = Tmax in mouse at 3 mg/kg, po; type: ADME, organism-based; set-up: dose 3 mg/kg, route oral; details: in vivo
[5] = Bioavailability in mouse at 3 mg/kg, po; details: in vivo
[6] = Volume of distribution at steady state in mouse at 1 mg/kg, iv; type: ADME, organism-based; set-up: dose 1 mg/kg, route intravenous; details: in vivo, read-out: Vdss
[7] = AUC (0 to infinity) in mouse at 3 mg/kg, po; type: ADME, organism-based; set-up: time infinity, dose 3 mg/kg, route oral; details: plasma

Structure (SMILES): O=C(NC1CC2CCC(C1)N2Cc1ccc2cc(F)ccc2c1)c1cc[n+]([O-])cc1C(=O)N1CCCCC1 (stereo not given)
- Papp [1]: 4.7 ×10⁻⁶ cm/s

Structure (SMILES): O=C(C=C1CCN(C(=O)c2ccccc2O)CC1)N[C@@H]1CCN(Cc2ccc3cc(F)ccc3c2)C1
- AUC(0-inf) [2]: 190 ng·h/mL
- Papp [3]: 4 ×10⁻⁶ cm/s
- Tmax [4]: 48 min
- bioavailability [5]: 35%
- Vd [6]: 9.88 L/kg
- AUC(0-inf) [7]: 200 ng·h/mL

Structure (SMILES): O=C(NC1CC2CCC(C1)N2Cc1ccc2cc(F)ccc2c1)c1ccccc1-c1ccccc1 (stereo not given)
- Papp [1]: > 30 ×10⁻⁶ cm/s

Structure (SMILES): Cc1ccc(C(=O)N2CCC(=CC(=O)N[C@@H]3CCN(Cc4ccc5cc(F)ccc5c4)C3)CC2)c(O)c1
- Papp [1]: 27.3 ×10⁻⁶ cm/s

Structure (SMILES): O=C(C=C1CCN(C(=O)c2ccccc2)CC1)N[C@@H]1CCN(Cc2ccc3cc(F)ccc3c2)C1
- Papp [1]: 19.9 ×10⁻⁶ cm/s
